# Results as given in PubChem BioAssay.
# Activity calls are given as the source filed them.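 Rule for the calls, unless noted: active = Her2 level under about 52% in both replicate screens, with viability over 70% of control (limit read from the data); inconclusive = Her2 under the limit in one screen only, or viability under 70%; inactive = Her2 level above the set limit.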
# Experiments:
# [1] = reducers of endogenous Her2 protein level, primary screen, SKBR3 breast tumor cells, AlphaScreen, ATP viability (AID 461); settings: 18-24 h, measured here: SKBR3 viability, ATP luminescence, at 10 µM;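 for Her2 level: lower value means less Her2 protein in the cells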;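 for viability: percent of carrier control wells set as 100% viability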
# [2] = target: Receptor tyrosine-protein kinase erbB-2 (Homo sapiens) (UniProt P04626); assay: as above; settings: 18-24 h, at 10 µM, stronger effect = lower value
# [3] = SK-BR-3 cell growth inhibitors, pilot screen, 24 h, human (AID 572;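 active = viability at or below 10% of carrier control in both of two separate runs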;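 note: compound exposure lasted between 18 and 24 h rather than exactly 24 h; 100% = carrier-treated control wells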); settings: SK-BR-3 viability, CellTiter-Glo luminescence, at 10 µM, stronger effect = lower value
# [4] = HUVEC growth inhibition – cell-based, human, primary screen (AID 575;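 active = viability at or below 30% in both replicate assays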;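 note: 100% = median of untreated cell wells with 0.1% DMSO on each plate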); settings: HUVEC proliferation, CellTiter-Glo luminescence, 72 h; at 10 µM; stronger effect = lower value
# Method in brief: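 system = HUVEC primary cells | amount = 1250 cells/well | buffer or medium = supplemented EBM, 2% fetal bovine serum | dosing = single-point 10 µM, DMSO 0.1% final | times = 72 h compound incubation | detection = CTG luminescence | read-out = % viability relative to median vehicle-well signal on each plate | control set = vehicle and MePR control wells | format = collagen-coated 384-well format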
# [5] = growth inhibitors of H69AR lung tumor, primary screen, human, duplicate replicates (AID 580;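 active = viability at or under a set limit in both replicates, limit being median viability minus 3 SD, cut at about 48% in these data, passing the limit was not always enough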;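 note: 100% = mean luminescence of untreated wells and 0% = no signal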); settings: H69AR lung tumor cells viability, ATP luminescence, 72 h; at 10 µM; stronger effect = lower value
# [6] = reversal of MRP1-mediated doxorubicin resistance, pilot screen, H69AR cells, doxorubicin co-treatment (AID 601;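 active = viability loss from added drug above about 55%, and viability with drug at most 40%, in both replicates, limit read from the data, passing the limit was not always enough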); settings: CellTiter-Glo, 72 h, at 10 µM; for differential viability (reversal): stronger effect = higher value
# [7] = 384-well plate pilot, post-Golgi transport modulator project, inhibition of yeast transport mutant growth (AID 636; in the data active = inhibition above about 31%); settings: absorbance 615 nm, about 18 h, stronger effect = higher value
# [8] = growth suppression of yeast trafficking mutant, preliminary HTS, modulators of trafficking downstream of Golgi apparatus project, 1536-format plate, OD 615 nm (AID 637; in the data active = inhibition above about 30%); settings: yeast transport mutant growth, absorbance 615 nm, 18 h; stronger effect = higher value
# [9] = H69AR cells + 2 uM doxorubicin, measured here: viability with 2 uM doxorubicin, stronger effect = lower value
# [10] = H69AR cells, compound alone cytotoxicity
# Chain of Receptor tyrosine-protein kinase erbB-2 (Homo sapiens) (P04626 whole entry, looked up): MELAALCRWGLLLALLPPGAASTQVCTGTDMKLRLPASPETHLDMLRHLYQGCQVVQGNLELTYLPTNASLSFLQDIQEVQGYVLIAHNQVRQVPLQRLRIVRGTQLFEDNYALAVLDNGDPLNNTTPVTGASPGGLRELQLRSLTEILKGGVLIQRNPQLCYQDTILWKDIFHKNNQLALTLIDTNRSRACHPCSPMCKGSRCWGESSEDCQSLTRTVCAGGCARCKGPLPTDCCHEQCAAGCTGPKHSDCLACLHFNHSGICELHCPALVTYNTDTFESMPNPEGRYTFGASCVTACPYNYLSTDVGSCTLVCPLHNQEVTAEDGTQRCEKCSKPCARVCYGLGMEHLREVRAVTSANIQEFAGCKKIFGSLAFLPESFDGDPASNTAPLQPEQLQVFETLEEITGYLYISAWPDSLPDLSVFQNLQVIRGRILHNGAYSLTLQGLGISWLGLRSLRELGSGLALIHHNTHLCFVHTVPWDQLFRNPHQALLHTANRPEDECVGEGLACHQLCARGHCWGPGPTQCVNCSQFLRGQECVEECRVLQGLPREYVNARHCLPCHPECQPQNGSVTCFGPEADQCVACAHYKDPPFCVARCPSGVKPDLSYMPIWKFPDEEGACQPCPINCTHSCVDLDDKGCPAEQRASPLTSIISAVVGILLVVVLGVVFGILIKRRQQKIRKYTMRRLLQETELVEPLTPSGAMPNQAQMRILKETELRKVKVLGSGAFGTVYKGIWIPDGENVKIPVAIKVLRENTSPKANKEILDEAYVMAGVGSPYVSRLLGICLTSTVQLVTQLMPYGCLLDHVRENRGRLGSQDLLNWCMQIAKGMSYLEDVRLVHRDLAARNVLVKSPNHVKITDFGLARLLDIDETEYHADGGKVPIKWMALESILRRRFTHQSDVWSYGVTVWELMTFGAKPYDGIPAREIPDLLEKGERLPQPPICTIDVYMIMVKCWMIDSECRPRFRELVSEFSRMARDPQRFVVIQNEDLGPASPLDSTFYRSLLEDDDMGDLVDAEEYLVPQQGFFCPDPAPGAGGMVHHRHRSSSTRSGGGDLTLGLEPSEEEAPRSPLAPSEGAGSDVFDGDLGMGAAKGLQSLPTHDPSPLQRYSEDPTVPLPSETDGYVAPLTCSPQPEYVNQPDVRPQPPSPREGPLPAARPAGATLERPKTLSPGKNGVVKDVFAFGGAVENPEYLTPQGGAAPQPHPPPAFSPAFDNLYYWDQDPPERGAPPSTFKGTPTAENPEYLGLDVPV
SMILES,viability [1] [%],Her2 level [2],viability [3],viability [4],viability [5],differential viability (reversal) ([6]; H69AR cells + 2 uM doxorubicin),"viability [6, 9] [%]","viability [6, 10] [%]",inhibition [7],inhibition [8]
Cc1cc(NCCN2CCOCC2)n2nc(C)c(-c3ccccc3)c2n1,102,87% (inactive),102% (inactive),91.1% (inactive),96.4% (inactive),12.8% (inactive),83.6,96.4,-0.52% (inactive),-3.33% (inactive)
COC(=O)c1cc2ccsc2n1CC(=O)N(C)c1ccccc1,89.5,94.5% (inactive),89.5% (inactive),90.2% (inactive),84.2% (inactive),0.29% (inactive),84,84.2,0.26% (inactive),-1.83% (inactive)
Cc1ccc(-c2nc3cc(N)ccc3o2)cc1,104,115% (inactive),104% (inactive),72.6% (inactive),79.9% (inactive),-1.81% (inactive),81.7,79.9,-2.82% (inactive),-2.17% (inactive)
CCC(C)NC(=O)CSC1=Nc2ccccc2C2=NC(CC(=O)NCc3ccccc3)C(=O)N12 (stereo not given),96.5,88% (inactive),96.5% (inactive),85.7% (inactive),107% (inactive),13.1% (inactive),94.2,107,-3.03% (inactive),-3.02% (inactive)
COC(=O)c1cc(Oc2ccc(C(=O)OC)cc2N)cc(C(=O)OC)c1,95,100% (inactive),95% (inactive),99.1% (inactive),96.5% (inactive),-2.62% (inactive),99.2,96.5,-1.32% (inactive),-5.82% (inactive)
O=C(NC1CCCCC1)N(Cc1ccc(F)cc1)Cc1nc2ccccc2c(=O)[nH]1,98.5,80% (inactive),98.5% (inactive),78.2% (inactive),100% (inactive),7.63% (inactive),92.4,100,-5.66% (inactive),-1.83% (inactive)
CCCc1cc(C(=O)Nc2ccccc2C(=O)OC)no1,89.5,109% (inactive),89.5% (inactive),64.7% (inactive),89.3% (inactive),7.36% (inactive),82,89.3,4.1% (inactive),14.5% (inactive)
Cc1c(C)c2cc(Cl)c(O)c(CN3CCCCC3)c2oc1=O,97.5,112% (inactive),97.5% (inactive),102% (inactive),99% (inactive),3.51% (inactive),95.5,99,1.18% (inactive),5.57% (inactive)
CCN(CC)C(=O)C1CCC(CNS(=O)(=O)c2cccc3cccnc23)CC1 (stereo not given),92,97% (inactive),92% (inactive),89.9% (inactive),99.2% (inactive),2.08% (inactive),97.1,99.2,-1.87% (inactive),-2.3% (inactive)
CCCCOc1ccc(-c2nnn(C(C)(C)C(=O)OC)n2)cc1,96,107% (inactive),96% (inactive),86% (inactive),92.2% (inactive),-7.05% (inactive),99.3,92.2,-0.91% (inactive),-4.29% (inactive)
O=C(C1CCCO1)N1CCc2ccccc21 (stereo not given),85,92.5% (inactive),85% (inactive),94% (inactive),92.4% (inactive),-5.42% (inactive),97.8,92.4,-4.8% (inactive),-0.32% (inactive)
O=C(Nc1ccc(S(=O)(=O)N2CCc3ccccc32)cc1)c1ccc2c(c1)OCO2,77,75.5% (inactive),77% (inactive),76.7% (inactive),103% (inactive),2.24% (inactive),100,103,3.51% (inactive),-8.73% (inactive)
COc1ccccc1NS(=O)(=O)c1ccc(OC)c(OC)c1,86,85% (inactive),86% (inactive),91.6% (inactive),99.8% (inactive),-3.15% (inactive),103,99.8,-6.62% (inactive),6.56% (inactive)
O=c1/c(=C/c2ccco2)sc2nc(-c3ccccc3Br)nn12,97,89.5% (inactive),97% (inactive),99.8% (inactive),92.4% (inactive),4.5% (inactive),87.9,92.4,-6.8% (inactive),1.64% (inactive)
COc1ccc(Cc2nc(-c3ccc(Br)cc3)no2)cc1,72.5,106% (inactive),72.5% (inactive),92.8% (inactive),98.2% (inactive),-2.99% (inactive),101,98.2,-0.13% (inactive),-12.3% (inactive)
CC12CCC(C(=O)O)(c3nc(C#N)c(C#N)nc31)C2(C)C (stereo not given),106,96.5% (inactive),106% (inactive),115% (inactive),91.6% (inactive),6.8% (inactive),84.8,91.6,-6.27% (inactive),6.07% (inactive)

SMILES,viability [1] [%],Her2 level [2],viability [3],viability [4],viability [5],differential viability (reversal) ([6]; H69AR cells + 2 uM doxorubicin),"viability [6, 9] [%]","viability [6, 10] [%]",inhibition [7],inhibition [8]
CC(C)(C)n1nnnc1C(c1cccs1)N1CCN(Cc2ccccc2)CC1 (stereo not given),90,98.5% (inactive),90% (inactive),86% (inactive),84.3% (inactive),0.73% (inactive),83.6,84.3,-4.16% (inactive),-2.86% (inactive)
COC(=O)Cn1c(C)nc2c(sc3nc(C)cc(C)c32)c1=O,110,113% (inactive),110% (inactive),105% (inactive),97.6% (inactive),7.48% (inactive),90.1,97.6,-4.61% (inactive),2.79% (inactive)
COc1ccc(-c2nnc(SCC(=O)Nc3cc(C)on3)n2C)cc1OC,101,90% (inactive),101% (inactive),108% (inactive),105% (inactive),11.9% (inactive),92.6,105,-6.22% (inactive),4.59% (inactive)
COc1cccc(OCCn2ccnc2)c1,90.5,104% (inactive),90.5% (inactive),89.6% (inactive),89.4% (inactive),-3.7% (inactive),93.1,89.4,-4.93% (inactive),-9.21% (inactive)
CCOc1ccc(-c2nc(S(=O)(=O)c3ccccc3)c(NCc3cccnc3)o2)cc1,97,94% (inactive),97% (inactive),94.2% (inactive),97.6% (inactive),6.18% (inactive),91.4,97.6,1.33% (inactive),-1.13% (inactive)
CCn1c(CCC(=O)Nc2nc3c(s2)CCCC3)nc2cc(S(=O)(=O)N(C)C)ccc21,89.5,80% (inactive),89.5% (inactive),59.9% (inactive),85.4% (inactive),18.7% (inactive),66.7,85.4,5.27% (inactive),-3.11% (inactive)
Cc1ccccc1NC(=O)CSc1nnc(Cc2cccn2C)n1-c1ccc(F)cc1,88.5,112% (inactive),88.5% (inactive),78.6% (inactive),100% (inactive),-1.44% (inactive),102,100,-0.9% (inactive),-3.5% (inactive)
O=C(CSc1nc2cc(Cl)ccc2s1)N1CCN(C(=O)c2ccco2)CC1,91,84.5% (inactive),91% (inactive),91.6% (inactive),100% (inactive),0.815% (inactive),99.5,100,-3.87% (inactive),0.97% (inactive)
COC(=O)C1=CN(C)C=C(C(=O)OC)C1c1ccc(O)c(OC)c1,96.5,98% (inactive),96.5% (inactive),88.1% (inactive),100% (inactive),6.83% (inactive),93.4,100,-3.16% (inactive),4% (inactive)
O=C(NCc1ccco1)c1c2c(nc3ccccc13)CCC2,108,80% (inactive),108% (inactive),82.4% (inactive),80.7% (inactive),3.16% (inactive),77.5,80.7,-6.4% (inactive),3.23% (inactive)
COC(=O)c1[nH]c(C)c(/C(O)=C2\C(=O)C(=O)N(CCN(C)C)C2c2ccccc2OC)c1C (stereo not given),88,114% (inactive),88% (inactive),79% (inactive),84.3% (inactive),1.34% (inactive),82.9,84.3,-6.89% (inactive),-1.5% (inactive)
O=C(CC(CC(=O)c1ccccc1)C(=O)O)c1ccccc1,89,101% (inactive),89% (inactive),107% (inactive),102% (inactive),5.54% (inactive),96.5,102,3.6% (inactive),-6.77% (inactive)
O=C(COC(=O)c1cc(S(=O)(=O)N2CCOCC2)ccc1O)NCC1CCCO1 (stereo not given),91.5,85.5% (inactive),91.5% (inactive),98.7% (inactive),91% (inactive),-3.47% (inactive),94.5,91,-6.4% (inactive),8.36% (inactive)
CCn1c(C(=O)N2CCCC(C(=O)O)C2)cc2sccc21 (stereo not given),103,98.5% (inactive),103% (inactive),101% (inactive),93.8% (inactive),6.41% (inactive),87.4,93.8,0.53% (inactive),-1.15% (inactive)
CCOC(=O)c1[nH]c(C)c(C(=O)Nc2ccccc2C)c1C,79.5,85% (inactive),79.5% (inactive),60.8% (inactive),19.3% (active),-46.6% (inactive),65.9,19.3,-0.9% (inactive),3.67% (inactive)
COc1cc(C(Nc2ccc3c(c2)OCO3)C(=O)NC2CCCCC2)cc(OC)c1OC (stereo not given),74.5,75% (inactive),74.5% (inactive),94.2% (inactive),93% (inactive),-6.39% (inactive),99.4,93,-4.32% (inactive),7.94% (inactive)
